According to ChEMBL document CHEMBL3867444, “Design and synthesis of new potent PTP1B inhibitors with the skeleton of 2-substituted imino-3-substituted-5-heteroarylidene-1,3-thiazolidine-4-one: Part I” (Eur J Med Chem, 2016):

Tests used:
[1] = target: T1, Tyrosine-protein phosphatase non-receptor type 1 (Homo sapiens) (UniProt P18031); assay: Inhibition of human recombinant GST-tagged PTP1B catalytic domain expressed in Escherichia coli BL21-[…] plus (DE3) at 20 ug/ml using pNPP as substrate relative to control
T1 sequence (whole entry): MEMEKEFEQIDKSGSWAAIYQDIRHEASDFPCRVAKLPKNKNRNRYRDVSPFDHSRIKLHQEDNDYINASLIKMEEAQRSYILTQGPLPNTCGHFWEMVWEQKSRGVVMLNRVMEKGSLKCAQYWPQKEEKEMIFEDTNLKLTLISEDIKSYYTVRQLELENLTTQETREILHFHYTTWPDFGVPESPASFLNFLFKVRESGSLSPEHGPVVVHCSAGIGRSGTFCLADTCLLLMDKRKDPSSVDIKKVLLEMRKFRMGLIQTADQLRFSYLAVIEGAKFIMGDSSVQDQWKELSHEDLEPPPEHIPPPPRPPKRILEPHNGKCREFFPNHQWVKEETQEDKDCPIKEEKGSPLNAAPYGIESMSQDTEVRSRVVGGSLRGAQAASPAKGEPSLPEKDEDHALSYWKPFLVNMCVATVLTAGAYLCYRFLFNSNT

[2] = target: T2, M-phase inducer phosphatase 2 (Homo sapiens) (UniProt P30305); assay: Inhibition of human recombinant GST-tagged CDC25B assessed as reduction in dephosphorylation of florigenic phosphatase substrate at 5 ug/ml preincubated for 1 hr followed by substrate addition measured after 1 hr by fluorescence assay relative to control
T2 sequence (whole entry): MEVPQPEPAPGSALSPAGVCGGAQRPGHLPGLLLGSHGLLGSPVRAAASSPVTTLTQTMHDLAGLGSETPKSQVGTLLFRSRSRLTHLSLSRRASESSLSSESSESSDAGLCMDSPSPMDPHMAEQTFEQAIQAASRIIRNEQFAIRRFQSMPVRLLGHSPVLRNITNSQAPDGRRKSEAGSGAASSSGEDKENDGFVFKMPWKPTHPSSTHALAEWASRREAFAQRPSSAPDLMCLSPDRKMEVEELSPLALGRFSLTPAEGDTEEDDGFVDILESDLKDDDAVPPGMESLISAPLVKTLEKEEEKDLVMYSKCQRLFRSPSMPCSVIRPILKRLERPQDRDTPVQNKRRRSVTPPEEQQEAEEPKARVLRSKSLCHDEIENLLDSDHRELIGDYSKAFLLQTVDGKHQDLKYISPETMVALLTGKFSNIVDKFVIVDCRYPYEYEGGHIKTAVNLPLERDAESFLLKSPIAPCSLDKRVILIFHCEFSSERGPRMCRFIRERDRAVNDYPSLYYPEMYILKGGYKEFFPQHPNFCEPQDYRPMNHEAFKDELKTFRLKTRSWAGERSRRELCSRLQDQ

[3] = target: T1, Tyrosine-protein phosphatase non-receptor type 1 (Homo sapiens); assay: Inhibition of human recombinant GST-tagged PTP1B catalytic domain expressed in Escherichia coli BL21-[…] plus (DE3) at 5 ug/ml using pNPP as substrate relative to control
[4] = target: T3, M-phase inducer phosphatase 2 (Homo sapiens, UniProt P30305); assay: Inhibition of human recombinant GST-tagged CDC25B assessed as reduction in dephosphorylation of florigenic phosphatase substrate preincubated for 1 hr followed by substrate addition measured after 1 hr by fluorescence assay
T3 sequence (P30305 whole entry): T2 sequence (whole entry)
Method in brief: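 Purified GST-CDC25B fusion protein was preincubated with compound for 1 h, then fluorescein diphosphate (5mM) was added. Fluorescence was read within the linear range of the reaction after 1 h at room temperature. Na₃VO₄ served as positive control and DMSO as negative control.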

[5] = target: T4, Tyrosine-protein phosphatase non-receptor type 1 (Homo sapiens, UniProt P18031); assay: Inhibition of human recombinant GST-tagged PTP1B catalytic domain expressed in Escherichia coli BL21-[…] plus (DE3) using pNPP as substrate
T4 sequence (P18031 whole entry): T1 sequence (whole entry)

[6] = target: T4, Tyrosine-protein phosphatase non-receptor type 1; assay: Inhibition of PTP1B (unknown origin)

Row | Molecule | inhibition [1] | inhibition [2] | inhibition [3] | IC50 [4] | IC50 [5] | IC50 [6]
1 | CCOC(=O)c1c(C)[nH]c(/C=C2\S/C(=N\c3ccc(C)cc3)N(c3ccc(C)cc3)C2=O)c1C | 28.4% | – | – | – | – | –
2 | CCOC(=O)c1c(C)[nH]c(/C=C2\S/C(=N\c3ccc(OC)cc3)N(c3ccc(OC)cc3)C2=O)c1C | 98.7% | 76.5% | 47.7% | 2.74 µM | – | –
3 | CCOC(=O)c1c(C)[nH]c(/C=C2\S/C(=N\c3cccc(F)c3)N(c3cccc(F)c3)C2=O)c1C | 96.3% | 82.8% | 74.2% | 3.39 µM | 6.83 µM | –
4 | SODIUM ORTHOVANAD | – | – | – | 0.91 µM | – | –
5 | Cc1cc(I)cc2c1NC(c1cccc(N)c1)C1CC=CC21 (stereo not given) | – | – | – | – | – | 7.5 µM
6 | CC/N=C1\S/C(=C\c2ccc(OCCN(C)c3ccccn3)cc2)C(=O)N1CC | 42.1% | – | – | – | – | –
7 | CC(C)N1C(=O)/C(=C/c2ccc(OCCN(C)c3ccccn3)cc2)S/C1=N\O | 67.5% | 98.5% | 19.3% | 2.47 µM | – | –
8 | CCOC(=O)c1c(C)[nH]c(/C=C2\S/C(=N/O)N(C(C)C)C2=O)c1C | 95.8% | 80.2% | 49% | 5.83 µM | – | –
9 | CCOC(=O)c1c(C)[nH]c(/C=C2\S/C(=N\c3ccc(F)cc3)N(c3ccc(F)cc3)C2=O)c1C | 94.5% | 84.7% | 82.7% | 2.87 µM | 6.09 µM | –
10 | CCOC(=O)c1c(C)[nH]c(/C=C2\S/C(=N\c3ccccc3)N(c3ccccc3)C2=O)c1C | 99.9% | 83.7% | 81.1% | 1.66 µM | 8.66 µM | –
11 | CCOC(=O)c1c(C)[nH]c(/C=C2\S/C(=N\c3ccccc3F)N(c3ccccc3F)C2=O)c1C | 98.3% | 64.2% | 45% | 3.66 µM | – | –
